Data set [1] can be described thus: Binding affinity to BCL2 promoter G-quadruplex DNA (unknown origin) after 1 min by fluorescence titration method. It counts as ADME. A digest of the protocol: (§1)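 Oligonucleotide stock added stepwise to fixed-concentration compound in 10 mM Tris-HCl pH 7.2, 100 mM KCl; equilibrated ≥1 min after each addition, emission read with excitation at 350 nm. KD from fitting titration data to the Benesi–Hildebrand equation; 1:1 stoichiometry checked by Job plot.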

Data set [2] can be described thus: Binding affinity to KRAS promoter G-quadruplex DNA (unknown origin) after 1 min by fluorescence titration method. It counts as ADME. Summed up: as §1
In data set [3] the test system is SiHa. Put plainly: Antitumor activity against human SiHa cells xenografted in nude BALB/c mouse assessed as tumor growth inhibition at 20 mg,kg, ip administered every other day for 24 days. It counts as functional. Summed up:
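BALB/c nude mice (5 weeks old) given 1×10^7 SiHa cells subcutaneously in right flank; at ~50 mm3 tumor volume, randomized (10 per group) and dosed intraperitoneally every other day for 24 days; controls got equal-volume saline. Caliper volume as 1/2 × length × width2; tumors weighed at end; inhibition rate = (1 − mean treated tumor weight/mean control tumor weight) × 100%.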

Data set [4] can be described thus: Stabilization of c-Myc promoter pu22 G-quadruplex DNA (unknown origin) assessed as change in melting temperature at 15 uM by circular dichroism spectroscopic assay. A digest of the protocol:
(§2)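 CD melting of 3 µM annealed G-quadruplex with or without 15 µM ligand in 10 mM Tris-HCl pH 7.2 with 2 mM KCl (50 mM KCl for htg22 and HRAS); read every 5 °C over 25–95 °C, heating 1 °C/min.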

A further data set is filed under the species Homo sapiens. In words: Stabilization of c-Myc promoter G-quadruplex DNA in human CA46 cells assessed as effect on exon 2 transcriptional level at 1.25 to 5 uM after 6 hrs by RT-PCR analysis. Type of data set: cell-based. A digest of the protocol:
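RAJI and CA46 cells treated 6 h over a concentration range; total RNA reverse-transcribed (oligo dT18, M-MLV, 42 °C 1 h then 85 °C 5 min); exon 1 and exon 2 amplified by real-time PCR with exon-specific primers, products run on 1% agarose gel; three repeats.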

Data set [5] is described as follows: Stabilization of KRAS G-quadruplex DNA in human SiHa cells assessed as effect on […] mRNA level at 1.25 to 5 uM fter 6 hrs by RT-PCR method. Type of data set: ADME, cell-based. Summed up:
(§3)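 SiHa cells (2.0×10^5 per well) treated 6 h; total RNA (2 µg) reverse-transcribed with oligo dT18 and M-MLV at 42 °C for 1 h, 85 °C for 5 min; PCR: 95 °C 5 min, then 30 cycles of 95 °C 30 s, 58 °C 30 s, 72 °C 40 s; products checked on agarose gel.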

The subject of data set [6] is SiHa. In words: Induction of apoptosis in human SiHa cells assessed as late apoptotic cells at 5 uM after 24 hrs by Annexin V-FITC/propidium iodide-staining based flow cytometric analysis. Type of data set: functional. (In general: In flow cytometry, cells or beads pass a laser one at a time.)
Data set [7] in a line: Stabilization of antiparallel HRAS G-quadruplex DNA (unknown origin) assessed as effect on melting temperature at 15 uM by circular dichroism spectroscopic assay. It counts as ADME. Summed up:
as §2
(In general: CD spectra are sensitive to the conformation of chiral molecules.)

The test system of data set [8] is Mus musculus. In words: Toxicity in nude BALB/c mouse xenografted with human SiHa cells assessed as viscera weight reduction at 5 to 20 mg/kg, ip administered every other day for 24 days. It counts as organism-based. Conditions: in vivo, 576 h. Summed up:
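BALB/c nude mice, 5 weeks old, implanted subcutaneously in right flank with 1×10^7 SiHa cells; at ~50 mm3 tumor, 10 per group dosed ip every other day for 24 days, saline control; body weight measured daily, viscera weighed at sacrifice; mean ± SEM, Student's t test versus saline.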
(In general: Xenograft models place foreign cells or tissue in a host animal.)

In a further data set the test system is Huh-7. Put plainly: Cytotoxicity against human Huh7 cells assessed as reduction in cell viability after 24 hrs by MTT assay. It counts as functional, cell-based. The note with it: Huh-7, 24 h. Summed up:
(§4)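 Cells seeded at 5.0×10^3 per well, exposed to compound for 24 h; MTT (2.5 mg/mL) added for 4 h, formazan dissolved in DMSO, OD read at 570 nm. Triplicate; IC50 from curves of mean OD against concentration.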

A further data set has as its system HeLa. Put plainly: Cytotoxicity against human HeLa cells assessed as reduction in cell viability after 24 hrs by MTT assay. It counts as functional, cell-based. A digest of the protocol:
as §4

Data set [9] has as its system SiHa. Put plainly: Induction of apoptosis in human SiHa cells assessed as early apoptotic cells at 5 uM after 24 hrs by Annexin V-FITC/propidium iodide-staining based flow cytometric analysis. Type of data set: functional.
Data set [10] can be described thus: Stabilization of Bcl2 G-quadruplex DNA in human SiHa cells assessed as effect on Bcl2 mRNA level at 1.25 to 5 uM fter 6 hrs by RT-PCR method. Type of data set: ADME, cell-based. Summed up: as §3
A short description of data set [11]: Cytotoxicity against mouse primary mesangial cells assessed as reduction in cell viability after 24 hrs by MTT assay. Type of data set: cell-based. Summed up:
as §4

In the next data set the test system is BJ. In words: Cytotoxicity against human BJ cells assessed as cell growth inhibition at 1.2 to 3 uM after 130 hrs by RTCA assay. It counts as cell-based. A digest of the protocol:
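Cells seeded at 2000 per well on impedance plates, settled 20 min at room temperature, profiled 24 h; medium then replaced with compound-containing medium and cells monitored to 130 h total. Cell index normalized to 1.0 at the time point just before compound addition.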

For data set [12], the system named is SiHa. Put plainly: Induction of cell cycle arrest in human SiHa cells assessed as upregulation of p27 protein levels after 24 hrs by Western blot analysis. It counts as functional, cell-based. Summed up:
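SiHa cells (2.0×10^5 per well) treated 24 h, lysed at 4 °C for 30 min, supernatant cleared at 15,000 rpm; protein measured by BCA, 30 µg resolved on 10% SDS-PAGE, transferred to nitrocellulose, blocked in 5% milk/TBS-Tween 1 h, primary antibodies overnight at 4 °C, HRP secondaries 2 h at room temperature.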

For data set [13], the system named is Mus musculus. In words: In vivo stabilization of c-Myc G-quadruplex DNA in human SiHa cells xenografted in nude BALB/c mouse assessed as decrease in c-Myc expression at 20 mg/kg, ip administered every other day for 24 days by immunohistochemistry. Type of data set: functional, organism-based.
Data set [14] relates to SiHa. Put plainly: Induction of cell cycle arrest in human SiHa cells assessed as accumulation at G0/G1 phase up to 5 uM after 12 hrs by propidium iodide-staining based FACS analysis (reference value: 61%). It counts as functional. A digest of the protocol:
(§5)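 SiHa cells treated 12 h, fixed in 70% ethanol at 4 °C overnight, stained with 50 µg/mL PI plus 75 KU/mL RNase A in PBS for 30 min in the dark at room temperature; flow cytometry, 1.6×10^4 events per sample, cell cycle distribution analyzed.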

For data set [15], the system named is SiHa. In words: Induction of cell cycle arrest in human SiHa cells assessed as accumulation at G0/G1 phase after 12 hrs by propidium iodide-staining based FACS analysis. It counts as functional. Summed up: as §5
Data set [16] in a line: Binding affinity to up to 10 uM hybrid telomeric htg22 G-quadruplex DNA (unknown origin) at 1 uM after 1 min by fluorescence spectroscopic analysis. It counts as ADME. Summed up: as §1
Data set [17] can be described thus: Stabilization of RET G-quadruplex DNA in human SiHa cells assessed as effect on RET mRNA level at 1.25 to 5 uM fter 6 hrs by RT-PCR method. It counts as ADME, cell-based. A digest of the protocol:
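SiHa cells (2.0×10^5) dosed 6 h; total RNA reverse-transcribed with oligo dT18 primer and M-MLV (42 °C 1 h, 85 °C 5 min); PCR 95 °C 5 min then 30 cycles (95 °C 30 s, 58 °C 30 s, 72 °C 40 s); products checked on agarose gel.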

pIC50, pKd: −log10 of the molar value. Activity calls are given as the source filed them. The rule behind the calls is not given here.

Broadly, the pKd is −log10 of the Kd, conventionally taken in molar units. By TGI is commonly meant how far tumour growth fell short of that in controls. Broadly, the ΔTm is the shift of the melting midpoint relative to a reference. A word on the pIC50: it is the negative decadic logarithm of the IC50, by convention in mol/L.

For the compound `CCn1c2ccccc2c2cc(-c3nc(-c4ccc(N5CCN(C)CC5)cc4)c(-c4ccc(N5CCN(C)CC5)cc4)n3-c3ccc(OC)cc3)ccc21`, the pKd in data set [1] was 6.10; in data set [2], 6.00. Also, the TGI with SiHa [3] is listed as 69%. In data set [4], the ΔTm was determined as 20 °C. For the same compound, the outcome in the data set listed under Homo sapiens was inactive. Also, the Activity result in [5] is reported as “Not Active”; in the data set on SiHa [6] it was 52%; in data set [7] it was “Not Active”; with Mus musculus [8], “Non-Toxic”; with SiHa [9], 22%; in data set [10] it was “Not Active”. For the same compound, the Activity entry with SiHa [12] was “Dose-dependent effect”; with SiHa [14], 70%; in the data set with SiHa [15], “Dose-dependent effect”; in data set [16], “Not Active”; in data set [17] it was “Not Active”. Moreover, the pIC50 with Huh-7 was 5.39; with HeLa it was 5.68; in [11] it was 4.81. Besides, the “growth inhibition (GI)” value with BJ is “Non-Toxic”. For the same compound, in the data set on Mus musculus [13], the result was Active.

For the origin of these results see ChEMBL document CHEMBL4033789, “Discovery of a New Four-Leaf Clover-Like Ligand as a Potent c-MYC Transcription Inhibitor Specifically Targeting the Promoter G-Quadruplex” (J Med Chem, 2018).
